Some of the results follow. Unmarked numbers belong to inactive results. Active and inactive are the calls of the source.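 Rule for the calls: active = mean inhibition over triplicates exceeds the hit threshold derived for the earlier primary screening run (cut at about 25% in these data); inactive = the rest.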

Sequence of Arf-GAP with SH3 domain, ANK repeat and PH domain-containing protein 1 (Homo sapiens) (Q9ULH1 325-724 limits assumed): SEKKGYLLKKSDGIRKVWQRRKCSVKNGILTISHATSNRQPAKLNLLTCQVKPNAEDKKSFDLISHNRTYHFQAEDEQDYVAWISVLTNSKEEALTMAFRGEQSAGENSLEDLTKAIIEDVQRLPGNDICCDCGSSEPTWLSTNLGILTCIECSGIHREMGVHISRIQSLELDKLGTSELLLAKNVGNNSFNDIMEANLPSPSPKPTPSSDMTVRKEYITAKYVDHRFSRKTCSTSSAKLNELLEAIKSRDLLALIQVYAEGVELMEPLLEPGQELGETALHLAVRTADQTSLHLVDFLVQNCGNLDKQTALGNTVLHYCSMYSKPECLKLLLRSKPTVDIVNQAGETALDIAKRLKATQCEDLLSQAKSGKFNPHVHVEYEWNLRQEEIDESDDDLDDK

The target of this assay is Arf-GAP with SH3 domain, ANK repeat and PH domain-containing protein 1 (Homo sapiens) (UniProt Q9ULH1). The experiment in a line: ASAP1 GAP activity inhibitors, confirmation, biochemical, fluorescence polarization, human, triplicate (AID 624431). To be noted: ASAP1-stimulated Arf1 GTPase, GDP fluorescence polarization; at 16.5 µM; hits give high values. The method in brief: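 Detection: Fluorescence polarization, free GDP displacing antibody-bound GDP Alexa 633 tracer | System: ASAP1 GAP domain protein (residues 325-724) | Schedule: 20-min ASAP1–compound and 120-min Arf1-GTP steps at 25 °C, 60-min tracer | Benchmarks: Wells without ASAP1 as full-inhibition reference control | Read-out: % inhibition versus wells lacking ASAP1 | Compound dosing: 16.5 µM single dose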
A word on the inhibition: it is the drop in the measured response relative to a control, in per cent. Regarding `COc1cc(/C=N/Nc2nn3cnnc3c3ccccc23)cc(OC)c1OC`, the inhibition was 39% (active).
To `COC(=O)c1ccc(NCC(=O)c2ccccc2)cc1` belongs -2.85%; to `CCOC(=O)c1ccc(Nc2cc3ccccc3c(=O)[nH]2)cc1`, 9.9%; to `CC(=O)Nc1cc(-c2ccc(N3CCN(C)CC3)cc2)cn2c(-c3cccc(C(=O)N(C)C)c3)cnc12`, 69.3% (active).
For `CCN(CC)c1ccc2cc(C(N)=O)/c(=N\NC(=O)c3ccncc3)oc2c1`, the inhibition is 87.2% (active).
To `Cc1ccc2nc(SCC(=O)N3CC(C)OC(C)C3)nc(=O)n2c1` (stereo unspecified) belongs 54.1% (active); to `COc1ccc(-n2nnnc2SCC(=O)c2ccc(OC)c(OC)c2)cc1`, 30.7% (active).
With `CCN1CCN(CCNC(=O)c2ccc3c(c2)NC(=O)/C(=C\c2ccc(OC)c(OC)c2)S3)CC1` the figure was 94% (active).
With `COc1ccc(C(CNC(=O)c2cccc(S(=O)(=O)Nc3ccccc3Cl)c2)N2CCOCC2)cc1` (stereo unspecified) the figure was 16.6%; with `Cc1cccc(-n2ncc(Cl)c(Cl)c2=O)c1`, -3.51%.
For `O=c1/c(=C/c2ccc(CNS(=O)(=O)c3ccccc3)o2)sc2n1CCN=2`, the inhibition is -9.13%.
Consider `OCCNc1nc(Nc2ccc(Cl)c(Cl)c2)nc2ccccc12`, for which the inhibition is 26.6% (active).
For `c1ccc(-c2cc(-c3nnc4sc(-c5ccccn5)nn34)[nH]n2)cc1`, the inhibition was 33% (active).
With `N#Cc1cc([N+](=O)[O-])ccc1Oc1cccc(/C=N/NC(=O)c2ccc(Cl)cc2)c1` the figure was 31.5% (active); with `C=CCC[C@@H](CCCCC)OC(=O)/C=C/[C@@H](O)[C@H](O)C[C@H](O)CC=C`, 1.35%; with `CC(=O)Nc1cc(-c2ccc(N3CCN(C)CC3)cc2)cn2c(-c3ccc(F)cc3)cnc12`, 40.5% (active).
Regarding `C=CCNc1nc(N)c(C(=C(C#N)C#N)c2ccccc2)s1`, the inhibition is 13.1%.
With `O=C(NC1=CC(=O)c2ccccc2C1=O)c1ccccc1` the figure was 13.6%; with `COc1ccc(/C=N/Nc2ncnc3sc4c(c23)CCCC4)cc1O`, 26.2% (active); with `CC(=O)N(C1=C(Cl)C(=O)c2ccccc2C1=O)c1ccc(C(=O)O)cc1`, 22.3%.
With `CC(=O)c1cccc(-c2cnc3c(NC=O)cc(-c4ccc(N5CCN(C)CC5)cc4)cn23)c1` the figure was 77.7% (active).

The values are drawn from PubChem BioAssay AID624431 (The Scripps Research Institute Molecular Screening Center, 2012).
